Shown are actives, neighbours in structure and some others; about 2.4% of the full set was active somewhere.
Env fusion inh: inhibitors of HIV-1 Env-driven cell-cell fusion, primary screen, HeLa-JRFL effector, CEM21 target cells, luciferase; AID 651610, 2012; inhibition, % at 12.3 µM; actives 1.1% (n = 360,000);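 active = mean replicate inhibition score of at least 50 and every replicate individually at or above 50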
INS-1E GSIS act: GLuc luminescence reporter in INS-1E cells, primary screen for activators of glucose-dependent secretion of insulin; INS-1E GLuc reporter insulin secretion, 2-3 h; activation, % at 16.6 µM; actives 0.61% (n = 370,000); AID 743287, 2014;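 active = lowest replicate activation of at least 40%, so every replicate reaches that level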
miR-122 sensor: miR-122 Renilla sensor signal increase in Huh7, primary screen, miR-122 inhibitor project, cell-based, single point, plate reader. actives 0.3% (n = 340,000). activation (reporter increase), % at 12.5 µM. AID 602342, 2012. Huh7 miR-122 Renilla luciferase sensor, 48 h; neutral wells = 0, positive control = 100;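 active = mean replicate activation score at least 90 and every replicate individually at or above 90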;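 note: higher luciferase means less miR-122 activity so hits act as miR-122 inhibitors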
Cneo AK release: Cryptococcus neoformans cell lysis inducers, primary screen, AK release luminescence, single concentration | C. neoformans lysis, adenylate kinase release luminescence, 4 h; normalised: neutral wells 0, clomiphene wells 100 | lysis activity, % at 15 µM | actives 0.2% (n = 360,000) | AID 651654, 2012;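 active = mean lysis activity across replicates of at least 80%, whatever share of replicates individually reach that level; inactive = mean lysis activity below 80%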
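Material: C. neoformans cells | Amount: Yeast cell density of 5 × 10^6 cells/mL | Medium: Fresh YPD growth medium | Dosing: Single dose | Times: Static 4 h at 37 °C with compound, 1 h detection | Detection: AK luminescence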
dFosB act: activators of delta FosB homodimer, primary screen, biochemical, fluorescence polarization, TAMRA-CDK5 oligo, single point; Protein FosB (Mus musculus), P13346; purified delta FosB; percent of positive-control signal above neutral wells; activation, % at 25 µM; actives 0.99% (n = 340,000);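 active = mean activation above about 17%, with every replicate also reaching it, limit read from the data, passing the limit was not always enough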
Target sequence (P13346 whole entry, looked up): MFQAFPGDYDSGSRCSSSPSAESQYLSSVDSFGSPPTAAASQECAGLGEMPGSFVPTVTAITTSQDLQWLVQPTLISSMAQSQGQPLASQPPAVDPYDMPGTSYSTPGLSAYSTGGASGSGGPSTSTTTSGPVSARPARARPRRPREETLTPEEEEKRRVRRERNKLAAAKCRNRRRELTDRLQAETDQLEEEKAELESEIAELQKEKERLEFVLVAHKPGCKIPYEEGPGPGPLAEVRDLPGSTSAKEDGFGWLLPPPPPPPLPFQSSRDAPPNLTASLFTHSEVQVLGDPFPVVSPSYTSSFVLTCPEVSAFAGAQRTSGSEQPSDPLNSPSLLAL
Rtt109 HAT inh: inhibitors of C. albicans Rtt109/Vps75 HAT, primary screen, biochemical, ThioGlo CoA-SH fluorescence, plate reader; Histone acetyltransferase RTT109 (Candida albicans (strain SC5314 / ATCC MYA-2876)), …; purified Rtt109/Vps75, 4 h; inhibition, % at 34.9 µM; actives 0.16% (n = 330,000); AID 540336, 2011;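 active = inhibition of at least 50% in every replicate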
Numbers stand for hits; - = inactive; ? = inconclusive; . = no result given; [ ] = another dose, or the depositor's remark.

SMILES | Env fusion inh | INS-1E GSIS act | miR-122 sensor | Cneo AK release | dFosB act | Rtt109 HAT inh
O=C(C[C@@H]1CC[C@@H]2[C@H](COC[C@H](O)CN2Cc2cccc(C(F)(F)F)c2)O1)NCc1ccc(Cl)cc1 | - | - | - | 82.9 | . | .
CN1C(=O)c2cc(NC(=O)c3cscn3)ccc2OC[C@@H]2O[C@H](CC(=O)NCc3ccc(Cl)c(Cl)c3)CC[C@H]21 | 58[16.7 µM] | - | - | - | . | .
COc1ccc(OC)c(NC(=O)CSc2nc3scc(C)c3c(=O)[nH]2)c1 | - | - | . | - | - | -
CC(=O)N(C)C[C@H]1Oc2c(NC(=O)NC(C)C)cccc2C(=O)N(C)C[C@H]1C | . | - | . | . | . | .
O=C(C[C@H]1C[C@H]2c3cc(NS(=O)(=O)c4ccc(F)cc4)ccc3O[C@H]2[C@H](CO)O1)NCc1ccccn1 | . | - | . | . | . | .
Cc1cccc(-c2ccc([C@@H]3[C@@H](CO)N4CCCCN(S(=O)(=O)c5cn(C)cn5)C[C@@H]34)cc2)c1 | . | - | - | - | . | .
COc1ccc(S(=O)(=O)N[C@@H]2C=C[C@@H](CC(=O)N3CCN(c4ccccc4)CC3)O[C@H]2CO)cc1 | - | - | . | - | . | .
COc1cc(NC(=O)c2cccc(C)c2)ccc1NC(=O)c1cc2ccccc2o1 | - | 83 | . | - | - | -
O=C(C(c1ccccc1)c1ccccc1)N1CCOCC1 | . | . | 213 | - | - | -
COc1ccc(S(=O)(=O)Nc2cc(Cl)ccc2OC)cc1 | ? | - | 138 | - | - | -
COc1ccc(Cc2nnc(NC(=O)c3ccc(OC)c(OC)c3)s2)cc1 | - | - | - | - | - | -
COCC(=O)N(C)C[C@@H]1Oc2cc(C#Cc3ccccc3)ccc2S(=O)(=O)N([C@@H](C)CO)C[C@H]1C | - | - | - | - | . | .
NC(=O)c1sc2nccc(Nc3ccccc3)c2c1N | 93.2 | . | - | - | - | -
COc1ccc(OC)c(C2=Nn3c(nnc3-c3ccncc3)SC2)c1 | - | 41 | - | . | - | -
CN1CCN(C(=O)C2=C[C@H](C3CC3)C[C@H](OCCCCO)O2)CC1 | - | . | . | - | . | .
COc1ccccc1S(=O)(=O)n1cc(Cc2ccccc2)c(N)n1 | 78.9 | . | - | - | - | -
Cc1nc2ccccc2c2oc(C(=O)NCc3ccc4c(c3)OCO4)cc12 | 88 | - | - | - | - | -
CO[C@H]1CN(C)C(=O)c2ccc(NC(=O)NC(C)C)cc2OC[C@@H](C)NC[C@H]1C | - | - | - | 82.4 | . | .
O=C(O)CN1C(=O)C=CC1=O | - | - | - | - | . | .
COc1ccc(CNC(=O)CCS(=O)(=O)c2ccc3c(c2)NC(=O)CS3)cc1 | - | 145 | - | - | - | -
CCN1C(=O)[C@H]2[C@@H](c3ccc(C)cc3)N3C(=O)N(c4cccc(Cl)c4)C(=O)[C@@]3(Cc3ccc(Cl)cc3)[C@H]2C1=O | 59 | - | . | - | - | -
COc1cccc(-c2nnc3n2N=C(C(C)(C)C)CS3)c1 | 112 | . | - | - | - | -
Cc1ccc(NC(=O)Cn2nnc(C(=O)NCc3cccs3)c2N)cc1Cl | - | - | - | - | - | -
CC(C)Oc1ccc(C(=O)Nc2nc3ccccc3[nH]2)cc1 | 57.3 | - | - | - | - | -
CC(=O)Nc1ccc2c(c1)CC(=O)N(C)C[C@H](C)[C@H](CN(C)C(=O)NC(C)C)O2 | . | - | . | . | . | .
SMILES | Env fusion inh | INS-1E GSIS act | miR-122 sensor | Cneo AK release | dFosB act | Rtt109 HAT inh
C[C@H](CO)N1C[C@H](C)[C@H](CN(C)S(=O)(=O)c2ccccc2)Oc2cc(-c3cccc(F)c3)ccc2S1(=O)=O | 83[16.7 µM] | - | - | - | . | .
C[C@H](CO)N1C[C@H](C)[C@@H](CN(C)Cc2ccc(Cl)c(Cl)c2)OCc2ccccc2-c2c(n(C)c3ccccc23)C1=O | . | - | . | . | . | .
O=C(C[C@H]1C=C[C@@H](NC(=O)Nc2ccc(F)cc2)[C@@H](CO)O1)NCCN1CCCC1 | - | - | - | - | . | .
O=C(Nc1ccc(S(=O)(=O)Nc2cnc3ccccc3n2)cc1)c1ccc(F)cc1 | - | - | - | - | - | -
CN1CCSc2ccc(C(=O)Nc3cccc(F)c3)cc21 | - | 66.8 | - | . | - | -
COc1ccc(CC(=O)Nc2ccc(C(C)=O)cc2)cc1 | - | - | . | . | - | -
CN(C)CCNC(=O)c1cccc2ccc(-c3ccc(-c4ccccc4)cc3)nc12 | - | - | - | . | - | -
COc1ccc(/C=C/C(=O)O)cc1S(=O)(=O)NCc1ccco1 | - | - | . | . | - | 50.2
COc1cc(C(=O)NC(=S)Nc2ccc(NC(=O)c3ccco3)cc2)cc(OC)c1OC | - | - | . | . | - | -
Cc1nc2cc(N3CCOCC3)c(NC(=O)C3CC3)cc2c(=O)n1Cc1ccccc1 | - | . | - | - | - | -
CC(C)(C)n1nnnc1C(c1ccc(F)cc1)N(Cc1ccc(F)cc1)Cc1ccco1 (configuration not stated) | 124 | . | - | - | - | -
O=C(C[C@H]1C[C@H]2c3cc(NC(=O)CC4CC4)ccc3O[C@H]2[C@@H](CO)O1)NCc1cccnc1 | . | - | - | - | . | .
CC(=O)N[C@H]1CC[C@@H](CCNC(=O)C2CCCCC2)O[C@H]1CO | . | - | . | . | . | .
CCOC(=O)[C@]12CCCC=C1N(Cc1ccccc1)C(=O)[C@H](CC(=O)NCCCOC)C2 | 59.5 | - | . | . | . | .
O=C(c1ccc(F)cc1)N1C[C@@H]2[C@H](c3ccccc31)[C@@H](CO)N2Cc1ccc2c(c1)OCO2 | . | - | - | - | . | .
Cc1cccc(N(C(=O)Cc2cccs2)C(C(=O)NC2CCCC2)c2ccncc2)c1 (configuration not stated) | - | - | - | - | - | -
O=C(/C(=N/N=C/c1ccc(O)c(O)c1O)c1ccccc1)c1ccccc1 | - | - | - | - | - | 78
Cc1noc(C)c1S(=O)(=O)N(C)C[C@@H]1Oc2ccc(NC(=O)Nc3ccc(F)cc3)cc2CC(=O)N([C@@H](C)CO)C[C@@H]1C | 55.3[16.7 µM] | - | - | - | . | .
CN1CCN(c2ccccc2NC(=O)c2ccc(-c3ccccc3)cc2)CC1 | . | . | - | - | - | -
CC(C)NC(=O)Nc1ccc2c(c1)CC(=O)N([C@@H](C)CO)C[C@H](C)[C@H](CN(C)S(=O)(=O)c1ccccc1)O2 | - | - | - | - | . | .
CN(C)CCCN(C(=O)c1ccco1)c1nc2c(F)cc(F)cc2s1 | - | - | - | - | - | -
